Values joined by “and” are separate entries in the source; they are usually repeats but may differ in a detail not shown here. Equal entries are not always repeated.
How the values were obtained:
Fibroblast = experiment: Multiplex assay against human fibroblast; type: toxicity, cell-based; settings: number of replicates 2
Outline: (§1)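 Compound was added to live cells that had been stained at seeding with Hoechst33342, BioTracker Green Microtubule Cytoskeleton Dye, MitoTracker Red and Annexin V Alexa Fluor 680, and imaging followed on a CQ1 microscope at 37°C and 5% CO2. CellPathfinder machine-learning gating divided cells into Hoechst high-intensity objects or normal cells, normal cells into healthy, pyknosed or fragmented nuclei, and pyknosed cells into mitotic or apoptotic. Tubulin, mitochondrial-mass and membrane-permeability phenotypes are per cents of healthy-nucleus cells.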

HEK-293T = experiment: Multiplex assay against HEK293T; type: toxicity, cell-based; settings: human, number of replicates 2; outline: as §1
[1] = 12 h, 1 µM, compound concentration 1 uM
[2] = 12 h, 10 µM, compound concentration 10 uM
[3] = 24 h, 1 µM, compound concentration 1 uM
[4] = 24 h, 10 µM, compound concentration 10 uM
[5] = 48 h, 1 µM, compound concentration 1 uM
[6] = 48 h, 10 µM, compound concentration 10 uM

CC(C)c1c(NC(=O)Nc2ccc(Cl)cc2)c(=O)n(-c2ccccc2)n1C
Population Apoptotic (%) (Fibroblast; [1]): 30% and 36%
Population Fragmented Nuclei (%) (Fibroblast; [1]): 9% and 13%
Population Healthy Nuclei (%) (Fibroblast; [1]): 77% and 68%
Population Hoechst High Intensity Objects (%) (Fibroblast; [1]): 0%
Population Membrane Permeable-Phenotype (%) (Fibroblast; [1]): 5% and 3%
Population Mitochondria Different-Phenotype (%) (Fibroblast; [1]): 0%
Population Mitotic Cells (%) (Fibroblast; [1]): 69% and 63%
Population Normal (%) (Fibroblast; [1]): 100% and 99%
Population Pyknosed Nuclei (%) (Fibroblast; [1]): 13% and 17%
Population Tubulin-Different-Phenotype (%) (Fibroblast; [1]): 11% and 7%
Total Cell Count (Fibroblast; [1]): 175 and 269
Population Apoptotic (%) (Fibroblast; [2]): 34% and 46%
Population Fragmented Nuclei (%) (Fibroblast; [2]): 9% and 7%
Population Healthy Nuclei (%) (Fibroblast; [2]): 68%
Population Hoechst High Intensity Objects (%) (Fibroblast; [2]): 0%
Population Membrane Permeable-Phenotype (%) (Fibroblast; [2]): 2% and 11%
Population Mitochondria Different-Phenotype (%) (Fibroblast; [2]): 1%
Population Mitotic Cells (%) (Fibroblast; [2]): 65% and 53%
Population Normal (%) (Fibroblast; [2]): 99% and 100%
Population Pyknosed Nuclei (%) (Fibroblast; [2]): 21% and 24%
Population Tubulin-Different-Phenotype (%) (Fibroblast; [2]): 12% and 21%
Total Cell Count (Fibroblast; [2]): 122 and 191
Population Apoptotic (%) (Fibroblast; [3]): 34% and 35%
Population Fragmented Nuclei (%) (Fibroblast; [3]): 10% and 14%
Population Healthy Nuclei (%) (Fibroblast; [3]): 75% and 71%
Population Hoechst High Intensity Objects (%) (Fibroblast; [3]): 0%
Population Membrane Permeable-Phenotype (%) (Fibroblast; [3]): 5% and 6%
Population Mitochondria Different-Phenotype (%) (Fibroblast; [3]): 0% and 1%
Population Mitotic Cells (%) (Fibroblast; [3]): 65% and 64%
Population Normal (%) (Fibroblast; [3]): 100%
Population Pyknosed Nuclei (%) (Fibroblast; [3]): 13%
Population Tubulin-Different-Phenotype (%) (Fibroblast; [3]): 14% and 5%
Total Cell Count (Fibroblast; [3]): 166 and 271
Population Apoptotic (%) (Fibroblast; [4]): 48% and 35%
Population Fragmented Nuclei (%) (Fibroblast; [4]): 5% and 6%
Population Healthy Nuclei (%) (Fibroblast; [4]): 73% and 65%
Population Hoechst High Intensity Objects (%) (Fibroblast; [4]): 0%
Population Membrane Permeable-Phenotype (%) (Fibroblast; [4]): 7% and 6%
Population Mitochondria Different-Phenotype (%) (Fibroblast; [4]): 0%
Population Mitotic Cells (%) (Fibroblast; [4]): 52% and 64%
Population Normal (%) (Fibroblast; [4]): 100%
Population Pyknosed Nuclei (%) (Fibroblast; [4]): 20% and 27%
Population Tubulin-Different-Phenotype (%) (Fibroblast; [4]): 13%
Total Cell Count (Fibroblast; [4]): 123 and 204
Population Apoptotic (%) (Fibroblast; [5]): 79% and 65%
Population Fragmented Nuclei (%) (Fibroblast; [5]): 14% and 17%
Population Healthy Nuclei (%) (Fibroblast; [5]): 71% and 74%
Population Hoechst High Intensity Objects (%) (Fibroblast; [5]): 0%
Population Membrane Permeable-Phenotype (%) (Fibroblast; [5]): 2% and 6%
Population Mitochondria Different-Phenotype (%) (Fibroblast; [5]): 0%
Population Mitotic Cells (%) (Fibroblast; [5]): 20% and 34%
Population Normal (%) (Fibroblast; [5]): 100%
Population Pyknosed Nuclei (%) (Fibroblast; [5]): 13% and 8%
Population Tubulin-Different-Phenotype (%) (Fibroblast; [5]): 8% and 4%
Total Cell Count (Fibroblast; [5]): 174 and 274
Population Apoptotic (%) (Fibroblast; [6]): 53% and 47%
Population Fragmented Nuclei (%) (Fibroblast; [6]): 17% and 14%
Population Healthy Nuclei (%) (Fibroblast; [6]): 70% and 62%
Population Hoechst High Intensity Objects (%) (Fibroblast; [6]): 0%
Population Membrane Permeable-Phenotype (%) (Fibroblast; [6]): 8% and 10%
Population Mitochondria Different-Phenotype (%) (Fibroblast; [6]): 0%
Population Mitotic Cells (%) (Fibroblast; [6]): 46% and 52%
Population Normal (%) (Fibroblast; [6]): 100% and 99%
Population Pyknosed Nuclei (%) (Fibroblast; [6]): 11% and 23%
Population Tubulin-Different-Phenotype (%) (Fibroblast; [6]): 12% and 13%
Total Cell Count (Fibroblast; [6]): 134 and 222
Population Apoptotic (%) (HEK-293T; [1]): 40% and 36%
Population Fragmented Nuclei (%) (HEK-293T; [1]): 3% and 2%
Population Healthy Nuclei (%) (HEK-293T; [1]): 85% and 86%
Population Hoechst High Intensity Objects (%) (HEK-293T; [1]): 6% and 5%
Population Membrane Permeable-Phenotype (%) (HEK-293T; [1]): 3% and 2%
Population Mitochondria Different-Phenotype (%) (HEK-293T; [1]): 11% and 14%
Population Mitotic Cells (%) (HEK-293T; [1]): 59% and 63%
Population Normal (%) (HEK-293T; [1]): 93% and 94%
Population Pyknosed Nuclei (%) (HEK-293T; [1]): 10% and 11%
Population Tubulin-Different-Phenotype (%) (HEK-293T; [1]): 48% and 50%
Total Cell Count (HEK-293T; [1]): 880 and 697
Population Apoptotic (%) (HEK-293T; [2]): 49% and 41%
Population Fragmented Nuclei (%) (HEK-293T; [2]): 2% and 4%
Population Healthy Nuclei (%) (HEK-293T; [2]): 86% and 81%
Population Hoechst High Intensity Objects (%) (HEK-293T; [2]): 8% and 4%
Population Membrane Permeable-Phenotype (%) (HEK-293T; [2]): 4% and 6%
Population Mitochondria Different-Phenotype (%) (HEK-293T; [2]): 14% and 18%
Population Mitotic Cells (%) (HEK-293T; [2]): 50% and 58%
Population Normal (%) (HEK-293T; [2]): 91% and 95%
Population Pyknosed Nuclei (%) (HEK-293T; [2]): 11% and 14%
Population Tubulin-Different-Phenotype (%) (HEK-293T; [2]): 57% and 50%
Total Cell Count (HEK-293T; [2]): 669 and 576
Population Apoptotic (%) (HEK-293T; [3]): 36% and 39%
Population Fragmented Nuclei (%) (HEK-293T; [3]): 5%
Population Healthy Nuclei (%) (HEK-293T; [3]): 87% and 88%

Reference: ChEMBL document CHEMBL5303300, “EUbOPEN Chemogenomics Library - Multiplex” (2023)
